# Screens: PubChem BioAssay, several laboratories
# Most compounds without a hit are left out; they make up all but 3% or so of the library.
# PLC-beta3 inh – inhibitors of human phospholipase C beta3; Q01970; hit rate 0.18% among 370,000; inhibition, % at 12.2 µM; Purified PLC-beta3, fluorogenic substrate, fluorescence; in the data active = inhibition above about 11%
# DDE Tn7 FP inh – inhibitors of Tn7 peptide binding to human fibrin DD(E); P02675; FP displacement of FITC-Tn7 peptide from fibrin DD(E); 0% = median of compound wells per plate; inhibition, % at 8.3 µM; hit rate 0.13% among 370,000;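 active = inhibition above the mean of compounds falling within the control limits plus 3 SD of them, cut at about 14% in these data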
#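 Assay system: human fibrin DD(E) protein / Input: 2 µM fibrin DD(E) / Benchmarks: high control of 10 µM Aha-Tn7 peptide / Measured by: fluorescence polarization of the labelled Tn7 tracer / Medium: Tris buffer with calcium and detergent, pH 7.8 / Timing: 10 min compound pre-incubation, 3 h probe incubation at room temperature / Repeats: one replicate per compound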
# NRP1-CendR mod – alters CendR peptide binding to human NRP-1; AID 602438; inhibition, % at 25 µM; hit rate 0.85% among 360,000; FAM-RPARPAR peptide binding to NRP-1, fluorescence polarization;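 active = inhibition or corrected inhibition above about 18%, plus a signal ratio from 0.5 to 1.5, limit read from the data, passing the limit was not always enough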
# Tn6 DDE FP – DD(E)-Tn6 binding inhibition, primary FP screen. P02675. Fibrin DD(E) TRITC-Tn6 fluorescence polarization displacement. inhibition, % at 8.3 µM. hit rate 0.21% among 370,000. AID 720509;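 active = inhibition above a per-campaign cutoff: mean of compounds within control limits plus 3 SD, cut at about 15% in these data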
# PLCg1 inh – blocks human PLC-gamma1 enzyme activity; P19174; hit rate 0.84% among 370,000; purified PLC-gamma1, fluorogenic substrate, fluorescence; inhibition, % at 12.2 µM; AID 720700; in the data active = inhibition above about 9.5%
# proKLK7 act – proKLK7 (human) activation, primary screen | purified proKLK7, EDANS-DABCYL substrate fluorescence; 100% is mature enzyme control, 0% vehicle | hit rate 0.9% among 370,000 | activation, % at 7 µM | P49862;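 active = activation above the mean of all tested compounds plus 3 SD, computed per campaign excluding outliers beyond control limits, cut at about 13% in these data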
# A number is an active result; – = inactive; · = no result shown.
SMILES,PLC-beta3 inh,DDE Tn7 FP inh,NRP1-CendR mod,Tn6 DDE FP,PLCg1 inh,proKLK7 act
CCCS(=O)(=O)n1nc(-c2ccc(OC)cc2)cc1N,–,–,–,–,–,–
C#CCOCCOCCOCCNc1nc(N2CCN(C(=O)[C@H]([C@@H](C)O)n3cc(CCCCN)nn3)CC2)nc(N2CCN(C(=O)[C@H](Cc3ccc(O)cc3)n3cc(CCO)nn3)CC2)n1,–,–,22,–,–,–
CC1CCN(c2nc3c(c(=O)n(C)c(=O)n3C)n2Cc2ccccc2)CC1,–,–,–,–,–,–
Cc1nc(C(=O)NCCO)cc2c1[nH]c1ccccc12,–,–,–,–,–,–
COc1ccncc1-c1csc(C(O)c2ccccc2)n1 (stereo unspecified),–,–,23,–,–,–
CCn1c(=O)[nH]n(C/C(C)=C\c2c[n+](Cc3ccc4c(c3)OCO4)c(N)[nH]2)c1=O,–,–,·,–,–,·
CCSc1nc2ccccc2n1Cc1cccc([N+](=O)[O-])c1,–,–,23,–,–,–
CC(C)C[C@H]1COc2cc(Br)ccc2S(=O)(=O)N1Cc1cn(CCC2OCCCO2)nn1,–,–,·,–,–,–
COC(=O)[C@]1(C#N)CC(=O)N(c2ccccc2)[C@@H]1c1ccccc1,–,–,·,–,–,–
Cc1cccc(C(CC(=O)NCCc2ccccc2)c2ccccc2)c1O (stereo unspecified),–,–,21,–,–,–
COc1cc(-c2cc(C(=O)Nc3ccc(O)cc3)c3ccccc3n2)cc(OC)c1OC,–,–,–,–,–,–
CC(Oc1cccc(Cl)c1)C(=O)NCc1ccc(S(N)(=O)=O)cc1 (stereo unspecified),–,–,30,–,–,–
O=C(Nc1ccccc1Cl)c1cc(C2CCCN(C(=O)c3ccccc3)C2)on1 (stereo unspecified),11,–,–,–,–,–
CCOC(=O)CNC(=O)CSc1nc2ccccc2c(=O)n1-c1ccc(Cl)cc1,–,–,·,–,–,–
Cn1cc(-c2csc(C(C)(O)c3cccc(F)c3)n2)cn1 (stereo unspecified),–,–,–,–,10.1,–
CC(NNC(=S)N1CCN(c2ccccn2)CC1)c1nccc2ccccc12 (stereo unspecified),–,–,24,–,–,–
CS(=O)(=O)c1nc([N+](=O)[O-])nn1CCCc1ccccc1,·,·,–,·,·,·
COc1ccc(N2CCN(C(=O)c3ccc(NS(=O)(=O)c4ccc(F)c(F)c4)cc3)CC2)cc1,–,–,51,–,–,–
COc1ccc(C(=O)Nc2ccc(OC)c([N+](=O)[O-])c2)cc1Br,–,–,–,–,–,–
CN(C)Cc1cc(C(F)(F)F)ccc1C(O)(c1ccccc1)c1ccccc1,–,–,21.1,–,–,–
Cc1ccc(/C=N/NC(=O)Cn2cnc3ccccc32)o1,–,–,–,–,–,–
Cc1ccc(CNC(=O)Cn2ccc(NC(=O)OCc3ccccc3)nc2=O)o1,–,–,–,–,–,–
COc1ccc(C2CC(c3ccccc3)=NN2C(=O)CCCC(=O)O)cc1 (stereo unspecified),–,–,–,–,–,–
CCOc1ccc(NC(=O)C2CCC(N3C(=O)C4CC=CCC4C3=O)CC2)cc1 (stereo unspecified),–,–,29,–,–,–
CCC[C@H]1[C@@H](OC(=O)NCc2ccc(C)cc2)CC[C@@]23CCCN2C(=O)CCC[C@@H]13,–,–,·,–,–,·
SMILES,PLC-beta3 inh,DDE Tn7 FP inh,NRP1-CendR mod,Tn6 DDE FP,PLCg1 inh,proKLK7 act
CS(=O)(=O)N(CC(=O)Nc1ccccc1-c1ccccc1)c1ccccc1,–,–,–,–,–,–
COc1ccc(OC)c(CN2C(=O)CN(S(C)(=O)=O)CC2(C)c2nnnn2C2CCCC2)c1 (stereo unspecified),–,–,·,–,–,–
COc1ccccc1CN1CCNC(=O)C1CC(=O)NC1CCCCCC1 (stereo unspecified),–,–,26,–,–,–
CN(CC(=O)Nc1ccc(Cl)cc1)C(=O)Cn1[nH]c(=O)c2ccccc2c1=O,–,–,–,–,9.8,–
C=CCN1c2ccccc2[C@]23C[C@@H](C(=O)OC)N(C(=O)c4ccco4)C2=NC(C(=O)OC)=C(C(=O)OC)[C@H]13,–,–,–,–,–,–
Cc1ccc(OCC(=O)N/N=C\c2ccc(C)o2)c([N+](=O)[O-])c1,–,–,–,–,–,–
C#CC1(NC(=S)Nc2cccc(OC)c2)CCCCC1,–,–,–,–,11,–
